Results as given in ChEMBL document CHEMBL1765016, “Indolylarylsulfones as HIV-1 non-nucleoside reverse transcriptase inhibitors: new cyclic substituents at indole-2-carboxamide” (J Med Chem, 2011).

Columns and labels:
[1] = biological target: Human immunodeficiency virus type 1 reverse transcriptase (Human immunodeficiency virus 1, UniProt Q72547, K103N); experiment: Inhibition of HIV1 reverse transcriptase K103N mutant expressed in Escherichia coli assessed as incorporation of [3H]dTTP into poly(rA)/oligo(dT) by scintillation counting
In short: (§1)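 The RT was recombinant p66(His)/p51 heterodimer, mutant form, expressed in E. coli. TCA-precipitable radioactivity on GF/C filters was read by scintillation. IC50 is the concentration giving 50% inhibition.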

[2] = biological target: Human immunodeficiency virus type 1 reverse transcriptase (Human immunodeficiency virus 1, UniProt Q72547); experiment: Inhibition of HIV1 wild type reverse transcriptase expressed in Escherichia coli assessed as incorporation of [3H]dTTP into poly(rA)/oligo(dT) by scintillation counting
In short: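 Template was poly(rA)/oligo(dT) 10:1 (0.3 μM 3′-OH ends) with 10 μM [³H]dTTP, at 37 °C. TCA-precipitable counts were taken on GF/C filters. IC₅₀ is 50% inhibition of RT activity.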

[3] = biological target: Human immunodeficiency virus type 1 reverse transcriptase (Human immunodeficiency virus 1, UniProt Q72547, Y181I); experiment: Inhibition of HIV1 reverse transcriptase Y181I mutant expressed in Escherichia coli assessed as incorporation of [3H]dTTP into poly(rA)/oligo(dT) by scintillation counting; in short: as §1
[4] = biological target: Human immunodeficiency virus type 1 reverse transcriptase (Human immunodeficiency virus 1, UniProt Q72547, L100I); experiment: Inhibition of HIV1 reverse transcriptase L100I mutant expressed in Escherichia coli assessed as incorporation of [3H]dTTP into poly(rA)/oligo(dT) by scintillation counting; in short: as §1
[5] = system: Human immunodeficiency virus 1; experiment: Antiviral activity against wild type HIV1 3B infected in human CEM cells assessed as inhibition of virus-induced cytopathicity after 4 days by microscopic analysis; assay type: functional, organism-based; conditions: Human immunodeficiency virus 1, 3B, CCRF-CEM, 96 h
In short: (§2)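 CEM cells (~3 × 10⁵ cells/mL) infected with ~100 CCID₅₀ virus per mL, seeded into wells with compound dilutions. Syncytia (giant cell) formation scored microscopically after 4 days at 37 °C. EC₅₀ is the concentration protecting cells by 50%. Values are means of two experiments in triplicate.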

[6] = system: Human immunodeficiency virus 2; experiment: Antiviral activity against HIV2 isolate ROD infected in human CEM cells assessed as inhibition of virus-induced cytopathicity after 4 days by microscopic analysis; assay type: functional, organism-based; conditions: Human immunodeficiency virus 2, ISOLATE ROD, CCRF-CEM, 96 h; in short: as §2
[7] = Selectivity index, CC50 for human CEM cells to IC50 for HIV1 3B; assay type: functional, CCRF-CEM
In short: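 Ratio of CC₅₀ (Coulter count, mock-infected CEM) to EC₅₀ (CEM, HIV-1 IIIB, microscopic syncytia scoring at day 4).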

[8] = Cytotoxicity against human CEM cells by coulter counter analysis; assay type: cell-based; conditions: CEM (CCRF-CEM) cells
In short: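 Mock-infected CEM cultures with compound, cell number counted by Coulter counter as percent of untreated control. CC₅₀ (50% reduction in proliferation) was read from plots against concentration. Values are means of two experiments in triplicate.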

| SMILES | IC50 [1] [µM] | IC50 [2] [µM] | IC50 [3] [µM] | IC50 [4] [µM] | EC50 [5] [µM] | EC50 [6] [µM] | Selectivity Index [7] | CC50 [8] [µM] |
| --- | --- | --- | --- | --- | --- | --- | --- | --- |
| Cc1cc(C)cc(S(=O)(=O)c2c(C(=O)NCN3CCOCC3)[nH]c3ccc([N+](=O)[O-])cc23)c1 | 0.864 | 0.15 | 1.6 | 0.099 | 0.0058 | ≥ 10 | 7931 | 46 |
| Cc1cc(C)cc(S(=O)(=O)c2c(C(=O)NCN3CCCC3)[nH]c3ccc(Br)cc23)c1 | 0.067 | 0.008 | 0.418 | 0.014 | 0.0013 | > 2 | 7385 | 9.6 |
| Cc1cc(C)cc(S(=O)(=O)c2c(C(=O)NCCN3CCOCC3)[nH]c3ccc(Cl)cc23)c1 | 6.68 | 0.099 | > 40 | 0.225 | 0.0088 | > 2 | 5682 | 50 |
| Cc1cc(C)cc(S(=O)(=O)c2c(C(=O)NCN3CCCCC3)[nH]c3ccc(Br)cc23)c1 | 0.125 | 0.03 | 0.497 | 0.019 | 0.0037 | > 2 | 2703 | 10 |
| Cc1cc(C)cc(S(=O)(=O)c2c(C(=O)NCCn3cccc3)[nH]c3ccc([N+](=O)[O-])cc23)c1 | 0.272 | 0.034 | > 40 | 0.023 | 0.0069 | > 50 | 32754 | 226 |
| Cc1cc(C)cc(S(=O)(=O)c2c(C(=O)NCCN3CCCC3)[nH]c3ccc(Cl)c(F)c23)c1 | 2.41 | 0.158 | > 40 | 1.55 | 0.028 | > 2 | 229 | 6.4 |
| Cc1cc(C)cc(S(=O)(=O)c2c(C(=O)NCCc3ccccc3)[nH]c3ccc(Br)cc23)c1 | 1.68 | 0.128 | > 40 | 0.023 | 0.014 | > 2 | 29214 | 409 |
| Cc1cc(C)cc(S(=O)(=O)c2c(C(=O)NCCN3CCOCC3)[nH]c3ccc(Cl)c(F)c23)c1 | 6.37 | 0.711 | > 40 | 0.747 | 0.013 | > 10 | 846 | 11 |
| Cc1cc(C)cc(S(=O)(=O)c2c(C(=O)NCCOc3ccccc3)[nH]c3ccc(Cl)c(F)c23)c1 | 18.5 | 0.066 | > 40 | 0.068 | 0.019 | > 2 | 549 | 11 |
| Cc1cc(C)cc(S(=O)(=O)c2c(C(=O)NCCn3cccc3)[nH]c3ccc(Cl)c(F)c23)c1 | 0.17 | 0.018 | 3.7 | 0.03 | 0.0055 | > 10 | 1782 | 9.8 |
| Cc1cc(C)cc(S(=O)(=O)c2c(C(=O)NCN3CCCC3)[nH]c3ccc([N+](=O)[O-])cc23)c1 | 0.287 | 0.034 | 1.02 | 0.054 | 0.0025 | 7.8 | 4800 | 12 |
| Cc1cc(C)cc(S(=O)(=O)c2c(C(=O)NCN3CCCC3)[nH]c3ccc(Cl)c(F)c23)c1 |  |  |  |  | 0.0039 | > 2 | 2385 | 9.3 |
| Cc1cc(C)cc(S(=O)(=O)c2c(C(=O)NCCc3ccccc3)[nH]c3ccc([N+](=O)[O-])cc23)c1 | > 40 | 0.06 | > 40 | 0.04 | 0.0068 | > 50 | >72529 | > 500 |
| Cc1cc(C)cc(S(=O)(=O)c2c(C(=O)NCN3CCOCC3)[nH]c3ccc(Cl)c(F)c23)c1 | 1.17 | 0.08 | 10.2 | 0.241 | 0.0025 | > 10 | 15200 | 38 |
| Cc1ccnc2c1NC(=O)c1cccnc1N2C1CC1 [NEVIRAPINE] |  |  |  |  | 0.0192 | > 10 | >520 | > 10000 |
| Cc1cc(C)cc(S(=O)(=O)c2c(C(=O)NCCN3CCCC3)[nH]c3ccc(Br)cc23)c1 | 0.697 | 0.065 | > 40 | 0.315 | 0.016 | > 2 | 351 | 5.6 |
| Cc1cc(C)cc(S(=O)(=O)c2c(C(=O)NCN3CCCCC3)[nH]c3ccc([N+](=O)[O-])cc23)c1 | 0.307 | 0.013 | 0.999 | 0.01 | 0.0031 | 7.5 | 3871 | 12 |
| O=C1Nc2ccc(Cl)cc2[C@@](C#CC2CC2)(C(F)(F)F)O1 [EFAVIRENZ] |  |  |  |  | 0.0015 | > 10 | >6667 | > 10000 |
| Cc1cc(C)cc(S(=O)(=O)c2c(C(=O)NCN3CCOCC3)[nH]c3ccc(Br)cc23)c1 | 0.863 | 0.168 | 4.3 | 0.1 | 0.0034 | > 10 | 10294 | 35 |
| Cc1cc(C)cc(S(=O)(=O)c2c(C(=O)NCCn3cccc3)[nH]c3ccc(Br)cc23)c1 |  |  |  |  | 0.0064 | > 10 | 22813 | 146 |
| Cc1cc(C)cc(S(=O)(=O)c2c(C(=O)NCCOc3ccccc3)[nH]c3ccc([N+](=O)[O-])cc23)c1 | > 40 | 0.95 | > 40 | > 40 | 0.029 | > 2 | >17241 | > 500 |
| Cc1cc(C)cc(S(=O)(=O)c2c(C(=O)NCN3CCCCC3)[nH]c3ccc(Cl)c(F)c23)c1 |  |  |  |  | 0.0039 | > 10 | 8205 | 32 |
| Cc1cc(C)cc(S(=O)(=O)c2c(C(=O)NCCc3ccccc3)[nH]c3ccc(Cl)c(F)c23)c1 |  |  |  |  | 0.014 | > 10 | 1214 | 17 |
